# Screening results from PubChem.
# An excerpt weighted towards active compounds, which were near 2.2% of everything screened.
# CAL PDZ FP-1 = untagged CAL PDZ binding inhibitors, primary screen, biochemical, fluorescence polarization, HTS; 300,000 compounds, 0.92% hits; inhibition, % at 24.9 µM; Golgi-associated PDZ and coiled-coil motif-containing protein (Homo sapiens), Q9HD26; purified CAL PDZ, TMR-peptide fluorescence polarization, 1 h;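 active = mean inhibition of at least 30% with at least half of replicates also reaching 30%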;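 note: 0% = DMSO neutral control and 100% = excess unlabeled competitor peptide PRC23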
# DYRK1A inh = rat Dyrk1A kinase inhibitors, primary screen, biochemical, single point, plate reader. ADP-Glo luminescence, NFATc1 peptide. inhibition, % at 12.5 µM. 310,000 compounds, 0.43% hits; in the data active = inhibition above about 50%;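 note: plate controls were vehicle with enzyme for no effect and no enzyme for full effect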
# Rtt109 Vps75 = inhibitors of C. albicans Rtt109/Vps75 HAT, primary screen, biochemical, ThioGlo CoA-SH fluorescence, plate reader; Histone acetyltransferase RTT109 (Candida albicans (strain SC5314 / ATCC MYA-2876)), …; 330,000 compounds, 0.16% hits; inhibition, % at 34.9 µM; purified Rtt109/Vps75, 4 h;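 active = inhibition of at least 50% in every replicate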
# Target sequence (Q5AAJ8 whole entry, looked up): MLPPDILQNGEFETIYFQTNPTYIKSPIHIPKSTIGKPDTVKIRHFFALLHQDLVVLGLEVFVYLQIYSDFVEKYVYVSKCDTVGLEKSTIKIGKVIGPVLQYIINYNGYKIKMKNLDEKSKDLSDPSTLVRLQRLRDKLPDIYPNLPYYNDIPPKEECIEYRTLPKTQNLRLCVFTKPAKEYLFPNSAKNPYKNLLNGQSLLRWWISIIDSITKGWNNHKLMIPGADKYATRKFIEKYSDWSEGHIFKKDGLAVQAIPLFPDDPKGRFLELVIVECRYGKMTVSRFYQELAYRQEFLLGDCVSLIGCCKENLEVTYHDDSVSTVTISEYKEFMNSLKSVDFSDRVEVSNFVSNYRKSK
# dFosB act = activators of delta FosB homodimer, primary screen, biochemical, fluorescence polarization, TAMRA-CDK5 oligo, single point. activation, % at 25 µM. 340,000 compounds, 0.99% hits. purified delta FosB; percent of positive-control signal above neutral wells;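 active = mean activation above about 17%, with every replicate also reaching it, limit read from the data, passing the limit was not always enough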
# CDK5 p35 inh = inhibitors of human CDK5/p35 kinase, primary screen, biochemical, single concentration | Recombinant CDK5/p35, ADP-Glo luminescence, 60 min | inhibition, % at 10 µM | Cyclin-dependent kinase 5 (Homo sapiens) + Cyclin-dependent kinase 5 activator 1 (Homo … | 330,000 compounds, 0.01% hits | AID 488839, 2010;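 active = highest replicate inhibition of at least 50% and at least 75% of replicates reaching 50%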;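 note: plate controls were DMSO neutral control for no effect and GW8510 at 10 µM for full effect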
# CAL PDZ FP-2 = CAL PDZ peptide-binding inhibitors, primary screen, biochemical, fluorescence polarization, Cer-tagged CAL PDZ, HTS; Golgi-associated PDZ and coiled-coil motif-containing protein (Homo sapiens), Q9HD26; purified CAL PDZ, TMR-peptide fluorescence polarization, 1 h; inhibition, % at 20 µM; 330,000 compounds, 0.02% hits;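 active = highest replicate inhibition of at least 40%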;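 note: plate controls were DMSO neutral control wells for no effect and unlabeled competitor peptide control wells for full effect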
#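 Material – purified CerCALP PDZ construct · Detection – FP readout, S and P plane fluorescence · Measure – percent inhibition from loss of millipolarization · Controls – unlabelled peptide for full inhibition, DMSO wells as neutral · Probe or stimulus – TMR-labelled reporter peptide T*-PRC34 bound in PDZ groove · Times – 1 h at RT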
# * = called active by the depositor; ? = inconclusive; / = no result shown; + = active, no number.
SMILES,CAL PDZ FP-1,DYRK1A inh,Rtt109 Vps75,dFosB act,CDK5 p35 inh,CAL PDZ FP-2
Cc1c(N(C)S(=O)(=O)c2ccc(Cl)c(C(=O)NCC(C)(C)N3CCOCC3)c2)c(=O)n(-c2ccccc2)n1C,35*,-1,-2,-5,1,-1
Cc1ccc(-c2cc(-c3ccccc3C)[nH]n2)c(O)c1,0,0,4,-3,0,0
CCN1CCN(c2cc(C)c3cc(NC(=S)NCCCN4CCc5ccccc5C4)ccc3n2)CC1,-4,4,22,37*,2,1
C/C(=N\NC(=O)c1nnn(-c2nonc2N)c1-c1ccc2c(c1)OCO2)c1ccc(F)cc1,7,1,-9,13,0,0
CC(=O)Nc1ccccc1NC(=O)C/C(C)=N/NC(=O)C(=O)N1CCCCC1,-5,1,10,9,-1,-3
CC(C)(CNC(=O)c1cc2ccccc2o1)N1CCOCC1,67*,3,-12,6,1,0
CC(C)c1csc(CN2CCC(N3CCC(C(=O)NCC4CCCO4)CC3)CC2)n1 (stereo not given),39*,-3,-2,0,-1,0
CCn1c(SCC(=O)NCc2ccco2)nc2cccnc21,-1,0,-11,-2,-1,/
Cc1ccc(-c2n[nH]c(=S)c3ccccc23)cc1S(=O)(=O)NCC1CCCO1 (stereo not given),39*,5,4,-3,2,-4
CC(C)(C)S(=O)(=O)c1cnc(N2CCCCC2)nc1N,50*,0,0,-4,1,-1
CNC(=O)c1cnc(-c2ccccc2)nc1-c1ccccc1,-4,-2,5,1,0,-2
CCCN1C(=O)c2[nH]nc(-c3cc(Cl)c(C)cc3O)c2C1c1ccc(O)c(OC)c1 (stereo not given),-2,0,1,-5,-6,-4
COc1ccc(/C=C/C(=O)N2CCN(c3ccccc3)CC2)cc1S(=O)(=O)N1CCOCC1,52*,0,1,-10,-4,0
O=[N+]([O-])c1cc(S(=O)(=O)N2CCCC2)ccc1SCCO,-2,0,10,1,-2,0
O=C(CCN1CCc2ccccc2CC1)c1ccc2c(c1)OCCO2,-4,6,177*,-12,-6,-2
Nc1ccc(C23CC4CC(CC(CO)(C4)C2)C3)cc1,-2,-9,3,-1,0,0
CC(C)c1nc(SCC(=O)Nc2ccc(N3CCOCC3)cc2)c2ccccc2n1,-4,-3,+,-5,0,-3
COc1ccc(C(=O)n2cnc(N)n2)cc1,-3,9,-4,-11,1,-2
NCC12CC3CC(C1)CC(c1ccc(Cl)cc1)(C3)C2,-6,0,51*,5,-3,-1
c1ccc(CN2CCN(CCCNc3ccc4nnc(-c5ccccc5)n4n3)CC2)cc1,/,49,16,-24,-1,-17
CCN(CC)c1ccc(N2C(=O)CSC2=S)cc1,45*,7,3,8,-1,-4
CCc1ccc2nc(NC(=O)Cn3cnc4ccccc4c3=O)sc2c1,-10,-3,-6,154*,3,-2
COc1ccc(/C=C/C(=O)OCC(=O)Nc2ccc(S(N)(=O)=O)cc2)cc1OC,45*,7,-5,0,-2,-1
CN(C)CCN(C(=O)c1cccs1)c1nc2cc3c(cc2s1)OCCO3,41*,-3,-1,15,-2,0
Cc1ccc(N=Nc2ccc(O)c(/C=N\NC(=O)c3ccc(N)cc3)c2)cc1C,0,3,-8,47*,1,-3
SMILES,CAL PDZ FP-1,DYRK1A inh,Rtt109 Vps75,dFosB act,CDK5 p35 inh,CAL PDZ FP-2
Cc1ccc2nc(-c3ccc(NC(=O)CSc4nc(N)cc(=O)[nH]4)cc3)sc2c1,54*,-2,-4,?,-2,0
CC(C)(O)C#Cc1ccc(CN2CCN(Cc3ccsc3)C(CCO)C2)s1 (stereo not given),0,6,/,-6,-3,-2
CC(=O)Nc1sc(C)c(C)c1C(=O)OCCOc1ccccc1,-2,0,-5,-9,-1,-5
CC(=O)c1ccc(OCC(O)CNCc2ccc3c(c2)OCO3)cc1 (stereo not given),42*,3,0,0,0,-2
O=C(Nc1nc(-c2ccc3c(c2)OCO3)cs1)C1COc2ccccc2O1 (stereo not given),/,20,3,-9,-2,0
CCOc1ccccc1C(=O)NCC(=O)OCC(=O)N1CCCC1,44*,-1,-5,3,0,0
CCOC(=O)[C@@H]1[C@H]2COc3cc(OC)ccc3[C@@H]2N2C(=O)N(c3cccc(Cl)c3)C(=O)[C@]12C,-2,12,3,5,-1,-1
CC(C)(C)c1ccc(C(=O)Nc2cccc(S(=O)(=O)NC3=NCCC3)c2)cc1,-7,0,-2,-17,-1,-2
COc1cc(OC)nc(NC(=O)NS(=O)(=O)c2ccc(F)cc2)n1,6,4,-6,8,0,-1
CCCCNc1cc(Cl)nc(N)n1,-1,-10,3,-9,0,0
COc1ccc(-c2nn(C)c3sc(C(=O)NCCN(C)C)cc23)cc1OC,-3,2,-11,51*,1,-2
Cc1ccccc1NC(=O)CCCn1nc(C)c2c(C)n(-c3ccccc3)nc2c1=O,30*,1,-3,11,1,-1
Cc1cc(C)cc(-c2nnc(SCC(=O)c3c(N)n(C4CC4)c(=O)[nH]c3=O)o2)c1,-2,-3,1,-4,0,0
O=C(/C=C/c1ccccc1Cl)N1CCOCC1,-6,4,-3,1,0,-4
COc1cccc(C2=NN(C(=O)CCCC(=O)O)C(c3cccs3)C2)c1 (stereo not given),-7,-4,-2,-1,0,0
CCN(CC)C(=S)SSC(=S)N(CC)CC,-7,6,150*,5,1,0
O=C1OC(c2ccccc2)(c2ccccc2)c2ccccc21,4,-1,/,-8,1,55*
